Values belong to the compound of their own block, whether it stands above or below them.
Experiments:
[1] = molecular target: T1, CTSL (Homo sapiens, UniProt P07711); experiment: CTSL activity test, cell-free system; format: biochemical; details: for inhibition at 100 µM: read-out: inhibition of CTSL
[2] = molecular target: T1, CTSL; experiment: Enzyme kinetics of CTSL; format: biochemical; details: for inhibition mechanism: 6.25 µM to 100 µM, both Km and Vmax decreased
Outline: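 A standard-curve conversion factor turned signal into velocity. Values were corrected by subtracting the […] and fitted to Michaelis-Menten. Lineweaver–Burk plots gave the inhibition mechanism. Mean ± SEM.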

T1 sequence (P07711 114-288 limits assumed): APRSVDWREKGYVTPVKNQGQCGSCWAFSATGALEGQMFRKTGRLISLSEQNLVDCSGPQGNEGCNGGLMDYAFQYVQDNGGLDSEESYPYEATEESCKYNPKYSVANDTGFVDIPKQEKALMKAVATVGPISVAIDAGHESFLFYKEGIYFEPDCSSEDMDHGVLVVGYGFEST
T1 sequence (P07711 292-333 limits assumed): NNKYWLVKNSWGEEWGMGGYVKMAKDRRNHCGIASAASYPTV

inhibition at 100 µM [1]: > 90%
Structure (SMILES): COc1cc(O)cc(O)c1C(=O)/C=C/c1ccccc1 [(E)-Cardamonin]

inhibition at 100 µM [1]: > 90%
Structure (SMILES): O=C(N[C@H](COC(=O)[C@H](Cc1ccccc1)NC(=O)c1ccccc1)Cc1ccccc1)c1ccccc1 [Asperphenamate]

inhibition mechanism [2]: uncompetitive inhibition mechanism
Vmax ([2]; inhibitor 6.25 μM): 194.8 ± 9.2 Rlu/min
Vmax ([2]; inhibitor 12.5 μM): 181.3 ± 32.9 Rlu/min
Vmax ([2]; inhibitor 25 μM): 136.9 ± 27.6 Rlu/min
Vmax ([2]; inhibitor 50 μM): 103.1 ± 2.2 Rlu/min
Vmax ([2]; inhibitor 100 μM): 39.9 ± 0.2 Rlu/min
IC50 [1]: 9.6 µM
inhibition at 100 µM [1]: > 90%
Structure (SMILES): CC1(C)CCC2=C(O1)c1ccccc1C(=O)C2=O [Beta-Lapachone]

inhibition at 100 µM [1]: > 90%
Structure (SMILES): Cc1c(O)c(C)c2c(c1O)C(=O)C[C@@H](c1ccc(O)cc1)O2 [Farrerol]

inhibition at 100 µM [1]: > 90%
Structure (SMILES): COc1cc(O)c(C(=O)/C=C/c2ccccc2)c(OC)c1 [Flavokawain B]

inhibition at 100 µM [1]: > 90%
Structure (SMILES): O=C(/C=C/c1ccc(O)cc1)c1c(O)cc(O)cc1O [Naringenin chalcone]

inhibition at 100 µM [1]: > 90%
Structure (SMILES): O=CCc1ccccc1 [Phenylacetaldehyde]

Structure (SMILES): CC1=CC(=O)c2c(O)cccc2C1=O [Plumbagin]
inhibition mechanism [2]: uncompetitive inhibition mechanism
Vmax ([2]; inhibitor 6.25 μM): 321.7 ± 13.9 Rlu/min
Vmax ([2]; inhibitor 12.5 μM): 277.5 ± 15.6 Rlu/min
Vmax ([2]; inhibitor 25 μM): 270.5 ± 11.2 Rlu/min
Vmax ([2]; inhibitor 50 μM): 216.8 ± 20.5 Rlu/min
Vmax ([2]; inhibitor 100 μM): 12.3 ± 2.4 Rlu/min
IC50 [1]: 31.3 µM
inhibition at 100 µM [1]: > 90%

From paper PMC11245987 (Computational and Structural Biotechnology Journal, 2024)
